Measured values: ChEMBL document CHEMBL1122281, “Synthesis and antifilarial activity of N-[4-[[4-alkoxy-3-[(dialkylamino)methyl]phenyl]amino]- 2-pyrimidinyl]-N'-phenylguanidines” (J Med Chem, 1983)

What was measured:
[1] = tested on: Litomosoides carinii; experiment: Antifilarial activity against Litomosoides carinii infections in the Jird at dose 100 mg/kg administered orally; assay type: functional; conditions: route oral
Outline: (§1)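 L. carinii-infected jirds were dosed. Survivors were killed 55–70 days after the first dose, and the pleural and peritoneal cavities were searched for adult worms. Live worms at autopsy were scored as a percentage relative to sham-dosed controls. Adult worm reduction above 60% was the activity criterion.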

[2] = tested on: Litomosoides carinii; experiment: Antifilarial activity against Litomosoides carinii infections in the Jird at dose 3 mg/kg administered orally; assay type: functional; conditions: route oral; outline: as §1
[3] = tested on: Litomosoides carinii; experiment: Antifilarial activity against Litomosoides carinii infections in the Jird at dose 100 mg/kg administered subcutaneously; assay type: functional; conditions: route subcutaneous; outline: as §1
[4] = tested on: Litomosoides carinii; experiment: Antifilarial activity against Litomosoides carinii infections in the Jird at dose 25 mg/kg administered orally; assay type: functional; conditions: route oral; outline: as §1
[5] = tested on: Litomosoides carinii; experiment: Antifilarial activity against Litomosoides carinii infections in the Jird at dose 50 mg/kg administered orally; assay type: functional; conditions: route oral; outline: as §1
[6] = tested on: Litomosoides carinii; experiment: Antifilarial activity against Litomosoides carinii infections in the Jird at dose 12 mg/kg administered orally; assay type: functional; conditions: route oral; outline: as §1
[7] = Antifilarial activity against Litomosoides carinii infections in the Jird at dose 100 mg/kg administered subcutaneously; two or more animals died prematurely considered to be drug toxicity.; assay type: organism-based, Meriones unguiculatus; parameters: dose 100 mg/kg, route subcutaneous; conditions: gerbil, in vivo, sc
Outline: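 Jirds infected with Litomosoides carinii. Surviving animals killed 55–70 days after first drug dose; pleural and peritoneal cavities searched for adult worms. Live worm count at autopsy scored as percentage relative to sham-dosed controls. Activity criterion: adult worm reduction exceeding 60%.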

Row | SMILES | Reduction of live worms [1] [%] | Reduction of live worms [2] [%] | Reduction of live worms [3] [%] | Reduction of live worms [4] [%] | other results
1 | CCN(CC)Cc1cc(Nc2cc(C(F)(F)F)nc(/N=C(\N)Nc3ccc(C(F)(F)F)cc3)n2)ccc1OCc1ccccc1 | 100 | 0 | 100 | 100 | 
2 | CCN(CC)Cc1cc(Nc2cc(C(F)(F)F)nc(/N=C(\N)Nc3ccc(OC)cc3)n2)ccc1OC |  | 0 | 100 | 100 | 
3 | CC(C)CNCc1cc(Nc2cc(C(F)(F)F)nc(/N=C(\N)Nc3ccc(Cl)c(Cl)c3)n2)ccc1O | 100 | 35 |  | 100 | 
4 | CCN(CC)Cc1cc(Nc2cc(C(F)(F)F)nc(/N=C(\N)Nc3ccc(OC)cc3)n2)ccc1O | 95 | 2 | 95 | 100 | 
5 | COc1ccc(Nc2cc(C(F)(F)F)nc(/N=C(\N)Nc3ccccc3)n2)cc1CN1CCN(C)CC1 | 100 | 5 |  | 95 | 
6 | N/C(=N\c1ccc(Cl)cc1)Nc1nc(Nc2ccc(O)c(CN3CCCC3)c2)cc(C(F)(F)F)n1 |  |  |  |  | Reduction of live worms [5]: 100%; Reduction of live worms [6]: 87%
7 | CCN(CC)Cc1cc(Nc2cc(-c3ccccc3)nc(/N=C(\N)Nc3ccc(Cl)c(Cl)c3)n2)ccc1O | 47 |  | 53 |  | 
8 | CCNCc1cc(Nc2cc(C(F)(F)F)nc(/N=C(\N)Nc3ccc(C(=O)c4ccccc4)cc3)n2)ccc1OC |  |  | 0 |  | 
9 | CCN(CC)Cc1cc(Nc2cc(C(F)(F)F)nc(/N=C(\N)Nc3ccc(Cl)c(Cl)c3)n2)ccc1OCc1ccccc1 | 100 | 52 |  | 100 | 
10 | CCN(CC)Cc1cc(Nc2cc(C(F)(F)F)nc(/N=C(\N)Nc3ccc(C(=O)c4ccccc4)cc3)n2)ccc1OC | 16 |  | 19 |  | 
11 | CN1CCN(Cc2cc(Nc3cc(C(F)(F)F)nc(/N=C(\N)Nc4ccc(Cl)cc4)n3)ccc2O)CC1 |  |  |  |  | Reduction of live worms [5]: 98%; Reduction of live worms [6]: 38%
12 | CCNCc1cc(Nc2cc(C(F)(F)F)nc(/N=C(\N)Nc3ccc(C(F)(F)F)cc3)n2)ccc1OC | 100 | 30 | 100 | 100 | 
13 | CCN(CC)Cc1cc(Nc2cc(C(F)(F)F)nc(/N=C(\N)Nc3ccc(Oc4ccccc4)cc3)n2)ccc1OC |  |  | 0 | 27 | Animals dead [7]: > 2
14 | CCOC(=O)N1CCN(Cc2cc(Nc3cc(C(F)(F)F)nc(/N=C(\N)Nc4ccc(Cl)c(Cl)c4)n3)ccc2O)CC1 |  |  | 31 |  | 
15 | N/C(=N\c1ccc(Cl)c(Cl)c1)Nc1nc(Nc2ccc(O)c(CN3CCCC3)c2)cc(C(F)(F)F)n1 | 100 | 59 |  | 100 | 
16 | CCNCc1cc(Nc2cc(C(F)(F)F)nc(/N=C(\N)Nc3ccccc3)n2)ccc1OC |  |  | 96 | 33 | 
17 | COc1ccc(Nc2cc(C(F)(F)F)nc(/N=C(\N)Nc3ccc(Cl)c(Cl)c3)n2)cc1CN(C)C | 100 | 100 | 100 | 100 | Animals dead [7]: > 2
18 | CCN(CC)Cc1cc(Nc2cc(C(F)(F)F)nc(/N=C(\N)Nc3ccc(Cl)cc3)n2)cc(-c2ccccc2)c1O | 88 |  | 35 |  | 
19 | CCN(CC)Cc1cc(Nc2cc(C(F)(F)F)nc(/N=C(\N)Nc3ccccc3)n2)ccc1OC |  |  |  |  | Reduction of live worms [5]: 100%; Reduction of live worms [6]: 38%
20 | CCOc1ccc(Nc2cc(C(F)(F)F)nc(/N=C(\N)Nc3ccc(Cl)c(Cl)c3)n2)cc1CN(CC)CC | 100 | 21 |  | 100 | 

Row | SMILES | Reduction of live worms [1] [%] | Reduction of live worms [2] [%] | Reduction of live worms [3] [%] | Reduction of live worms [4] [%] | other results
21 | CN1CCN(Cc2cc(Nc3cc(C(F)(F)F)nc(/N=C(\N)Nc4ccc(C(=O)c5ccccc5)cc4)n3)ccc2O)CC1 |  |  | 8 |  | 
22 | CCN(CC)Cc1cc(Nc2nc(/N=C(\N)Nc3ccc(Cl)c(Cl)c3)nc3c2CCCC3)ccc1O |  |  | 0 |  | 
23 | CCN(CC)Cc1cc(Nc2cc(C(F)(F)F)nc(/N=C(\N)Nc3ccc(C(F)(F)F)cc3)n2)ccc1OC | 100 | 73 | 100 | 100 | 
24 | CCN(CC)Cc1cc(Nc2cc(C(F)(F)F)nc(/N=C(\N)Nc3ccc(Cl)c(Cl)c3)n2)ccc1OC(C)C | 100 | 11 | 100 | 100 | 
25 | CCN(CC)Cc1cc(Nc2cc(C(F)(F)F)nc(/N=C(\N)Nc3ccc(C(=O)c4ccccc4)cc3)n2)ccc1OCc1ccccc1 | 27 |  | 0 |  | 
26 | N/C(=N\c1ccc(Cl)c(Cl)c1)Nc1nc(Nc2ccc(O)c(CNCC3CCCCC3)c2)cc(C(F)(F)F)n1 |  |  | 4 |  | 
27 | CN(C)Cc1cc(Nc2cc(C(F)(F)F)nc(/N=C(\N)Nc3ccc(C(=O)c4ccccc4)cc3)n2)ccc1O |  | -22 | 100 | 32 | 
28 | CCN(CC)Cc1cc(Nc2cc(C(F)(F)F)nc(/N=C(\N)Nc3ccc(C(=O)c4ccccc4)cc3)n2)ccc1O | 6 |  | 6 |  | 
29 | CN1CCN(Cc2cc(Nc3cc(C(F)(F)F)nc(/N=C(\N)Nc4ccccc4)n3)ccc2O)CC1 | 91 |  |  |  | Reduction of live worms [5]: 78%; Reduction of live worms [6]: 0%
30 | CCN(CC)Cc1cc(Nc2cc(C(F)(F)F)nc(/N=C(\N)Nc3ccc(Oc4ccccc4)cc3)n2)ccc1OCc1ccccc1 | 22 |  | 0 |  | 
31 | CN1CCN(Cc2cc(Nc3cc(C(F)(F)F)nc(/N=C(\N)Nc4ccc(Oc5ccccc5)cc4)n3)ccc2O)CC1 |  |  | 8 |  | 
32 | CCNCc1cc(Nc2cc(C(F)(F)F)nc(/N=C(\N)Nc3ccc(Oc4ccccc4)cc3)n2)ccc1OC |  |  | 0 |  | 
33 | CCN(CC)Cc1cc(Nc2cc(C(F)(F)F)nc(/N=C(\N)Nc3ccccc3)n2)ccc1O |  |  |  |  | Reduction of live worms [5]: 100%; Reduction of live worms [6]: 47%
34 | CCN(CC)Cc1cccc(Nc2cc(C(F)(F)F)nc(/N=C(\N)Nc3ccc(Cl)c(Cl)c3)n2)c1 | 100 | 83 |  | 100 | 
35 | CN(C)Cc1cc(Nc2cc(C(F)(F)F)nc(/N=C(\N)Nc3ccc(C(F)(F)F)cc3)n2)ccc1O |  | 54 |  | 100 | Animals dead [7]: > 2
36 | CCOc1ccc(Nc2cc(-c3ccccc3)nc(/N=C(\N)Nc3ccc(Cl)c(Cl)c3)n2)cc1CN(CC)CC |  | 15 |  | 78 | Animals dead [7]: > 2
37 | CCN(CC)Cc1cc(Nc2cc(C(F)(F)F)nc(/N=C(\N)Nc3ccc(Oc4ccccc4)cc3)n2)ccc1O | 9 |  | 3 |  | 
38 | CN(C)Cc1cc(Nc2cc(C(F)(F)F)nc(/N=C(\N)Nc3ccc(Oc4ccccc4)cc3)n2)ccc1O |  |  | 12 |  | 
39 | CCNCc1cc(Nc2cc(-c3ccccc3)nc(/N=C(\N)Nc3ccc(Cl)c(Cl)c3)n2)ccc1OC |  |  | 0 |  | 
